Assay results: ChEMBL document CHEMBL4680175, “Sulfonamide-based ring-fused analogues for CAN508 as novel carbonic anhydrase inhibitors endowed with antitumor activity: Design, synthesis, and in vitro biological evaluation” (Eur J Med Chem, 2020)
Activity calls are given as the source filed them. The rule behind the calls is not given here.

Experiments:
SN12C = assay: Antitumor activity against human SN12C cells assessed as cell growth inhibition at 10 uM incubated for 48 hrs by sulforhodamine B assay; format: functional; conditions: read-out: GI
Outline: (§1)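 NCI Drug Evaluation Branch protocol: primary single-dose screen at 10 μM across a 57-line human cancer panel. Drug exposure is 48 h. Cell growth and viability are read by sulforhodamine B assay. Data are given as a mean graph of percent growth of treated cells and reported as percentage growth inhibition (GI%).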

MDA-MB-231 = assay: Antitumor activity against human MDA-MB-231/ATCC cells assessed as cell growth inhibition at 10 uM incubated for 48 hrs by sulforhodamine B assay; format: functional; conditions: read-out: GI; outline: as §1
MCF7 = assay: Antitumor activity against human MCF7 cells assessed as cell growth inhibition at 10 uM incubated for 48 hrs by sulforhodamine B assay; format: functional; conditions: read-out: GI; outline: as §1
LOX IMVI = assay: Antitumor activity against human LOX IMVI cells assessed as cell growth inhibition at 10 uM incubated for 48 hrs by sulforhodamine B assay; format: functional; conditions: read-out: GI; outline: as §1
KM12 = assay: Antitumor activity against human KM12 cells assessed as cell growth inhibition at 10 uM incubated for 48 hrs by sulforhodamine B assay; format: functional; conditions: read-out: GI; outline: as §1
SK-MEL-5 = assay: Antitumor activity against human SK-MEL-5 cells assessed as cell growth inhibition at 10 uM incubated for 48 hrs by sulforhodamine B assay; format: functional; conditions: read-out: GI; outline: as §1
Carbonic anhydrase 12 = Carbonic anhydrase 12 (Homo sapiens, UniProt O43570); assay: Inhibition of recombinant human carbonic anhydrase 12 preincubated with enzyme for 15 mins by phenol red dye based stopped flow CO2 hydrase assay
Carbonic anhydrase 12, sequence (O43570 whole entry): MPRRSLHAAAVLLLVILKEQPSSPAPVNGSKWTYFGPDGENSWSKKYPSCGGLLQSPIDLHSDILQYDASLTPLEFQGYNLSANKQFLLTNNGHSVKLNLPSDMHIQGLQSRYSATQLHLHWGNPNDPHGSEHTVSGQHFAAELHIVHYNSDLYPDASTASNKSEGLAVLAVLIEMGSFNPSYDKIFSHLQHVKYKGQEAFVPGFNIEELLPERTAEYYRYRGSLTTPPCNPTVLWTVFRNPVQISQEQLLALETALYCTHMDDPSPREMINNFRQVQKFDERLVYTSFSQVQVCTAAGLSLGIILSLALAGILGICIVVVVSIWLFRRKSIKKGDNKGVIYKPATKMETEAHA

RPMI-8226 = assay: Antitumor activity against human RPMI8226 cells assessed as cell growth inhibition at 10 uM incubated for 48 hrs by sulforhodamine B assay; format: functional; conditions: read-out: GI; outline: as §1
HCT-116 = assay: Antitumor activity against human HCT116 cells assessed as cell growth inhibition at 10 uM incubated for 48 hrs by sulforhodamine B assay; format: functional; conditions: read-out: GI; outline: as §1
DU-145 = assay: Antitumor activity against human DU-145 cells assessed as cell growth inhibition at 10 uM incubated for 48 hrs by sulforhodamine B assay; format: functional; conditions: read-out: GI; outline: as §1
BT-549 = assay: Antitumor activity against human BT-549 cells assessed as cell growth inhibition at 10 uM incubated for 48 hrs by sulforhodamine B assay; format: functional; conditions: read-out: GI; outline: as §1
PC-3 = assay: Antitumor activity against human PC-3 cells assessed as cell growth inhibition at 10 uM incubated for 48 hrs by sulforhodamine B assay; format: functional; conditions: read-out: GI; outline: as §1
NCI-H460 = assay: Antitumor activity against human NCI-H460 cells assessed as cell growth inhibition at 10 uM incubated for 48 hrs by sulforhodamine B assay; format: functional; conditions: read-out: GI; outline: as §1
SK-MEL-2 = assay: Antitumor activity against human SK-MEL-2 cells assessed as cell growth inhibition at 10 uM incubated for 48 hrs by sulforhodamine B assay; format: functional; conditions: read-out: GI; outline: as §1
HOP-62 = assay: Antitumor activity against human HOP62 cells assessed as cell growth inhibition at 10 uM incubated for 48 hrs by sulforhodamine B assay; format: functional; conditions: read-out: GI; outline: as §1
Hs-578T = assay: Antitumor activity against human HS 578T cells assessed as cell growth inhibition at 10 uM incubated for 48 hrs by sulforhodamine B assay; format: functional; conditions: read-out: GI; outline: as §1
SNB-75 = assay: Antitumor activity against human SNB-75 cells assessed as cell growth inhibition at 10 uM incubated for 48 hrs by sulforhodamine B assay; format: functional; conditions: read-out: GI
Outline: (§2)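 NCI one-dose screen: 57-cell-line panel exposed at 10 μM for 48 h, Drug Evaluation Branch protocol. Growth and viability read by sulforhodamine B; data given as percent growth inhibition from the mean-graph of percent growth of treated cells.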

Malme-3M = assay: Antitumor activity against human MALME-3M cells assessed as cell growth inhibition at 10 uM incubated for 48 hrs by sulforhodamine B assay; format: functional; conditions: read-out: GI; outline: as §1
[1] = target: Cyclin-dependent kinase 2/cyclin E1 (Homo sapiens, UniProt P24941); assay: Inhibition of CDK2/cyclin E (unknown origin) expressed in baculovirus infected Sf21 insect cells using histone H1 as substrate in presence of [gamma33P]ATP
NCI-H226 = assay: Antitumor activity against human NCI-H226 assessed as cell growth inhibition at 10 uM incubated for 48 hrs by sulforhodamine B assay; format: functional; conditions: read-out: GI; outline: as §1
NCI/ADR-RES = assay: Antitumor activity against human NCI/ADR-RES cells assessed as cell growth inhibition at 10 uM incubated for 48 hrs by sulforhodamine B assay; format: functional, cell-based; outline: as §1
IGROV-1 = assay: Antitumor activity against human IGROV1 cells assessed as cell growth inhibition at 10 uM incubated for 48 hrs by sulforhodamine B assay; format: functional; conditions: read-out: GI; outline: as §1
NCI-H322M = assay: Antitumor activity against human NCI-H322M cells assessed as cell growth inhibition at 10 uM incubated for 48 hrs by sulforhodamine B assay; format: functional; conditions: read-out: GI; outline: as §1
CAKI-1 = assay: Antitumor activity against human CAKI-1 cells assessed as cell growth inhibition at 10 uM incubated for 48 hrs by sulforhodamine B assay; format: functional; conditions: read-out: GI; outline: as §1
NCI-H522 = assay: Antitumor activity against human NCI-H522 cells assessed as cell growth inhibition at 10 uM incubated for 48 hrs by sulforhodamine B assay; format: functional; conditions: read-out: GI; outline: as §1
OVCAR-8 = assay: Antitumor activity against human OVCAR-8 cells assessed as cell growth inhibition at 10 uM incubated for 48 hrs by sulforhodamine B assay; format: functional; conditions: read-out: GI; outline: as §1
Carbonic anhydrase 2 = Carbonic anhydrase 2 (Homo sapiens, UniProt P00918); assay: Inhibition of recombinant human carbonic anhydrase 2 preincubated with enzyme for 15 mins by phenol red dye based stopped flow CO2 hydrase assay
SF-539 = assay: Antitumor activity against human SF539 cells assessed as cell growth inhibition at 10 uM incubated for 48 hrs by sulforhodamine B assay; format: functional; conditions: read-out: GI; outline: as §1
K562 = assay: Antitumor activity against human K562 cells assessed as cell growth inhibition at 10 uM incubated for 48 hrs by sulforhodamine B assay; format: functional; conditions: read-out: GI; outline: as §1
CCRF-CEM = assay: Antitumor activity against human CCRF-CEM cells assessed as cell growth inhibition at 10 uM incubated for 48 hrs by sulforhodamine B assay; format: functional; conditions: read-out: GI; outline: as §1
Carbonic anhydrase 9 = Carbonic anhydrase 9 (Homo sapiens, UniProt Q16790); assay: Inhibition of recombinant human carbonic anhydrase 9 preincubated with enzyme for 15 mins by phenol red dye based stopped flow CO2 hydrase assay
U-251 = assay: Antitumor activity against human U251 cells assessed as cell growth inhibition at 10 uM incubated for 48 hrs by sulforhodamine B assay; format: functional; conditions: read-out: GI; outline: as §2
Carbonic anhydrase 1 = Carbonic anhydrase 1 (Homo sapiens, UniProt P00915); assay: Inhibition of recombinant human carbonic anhydrase 1 preincubated with enzyme for 15 mins by phenol red dye based stopped flow CO2 hydrase assay
Carbonic anhydrase 1, sequence (P00915 whole entry): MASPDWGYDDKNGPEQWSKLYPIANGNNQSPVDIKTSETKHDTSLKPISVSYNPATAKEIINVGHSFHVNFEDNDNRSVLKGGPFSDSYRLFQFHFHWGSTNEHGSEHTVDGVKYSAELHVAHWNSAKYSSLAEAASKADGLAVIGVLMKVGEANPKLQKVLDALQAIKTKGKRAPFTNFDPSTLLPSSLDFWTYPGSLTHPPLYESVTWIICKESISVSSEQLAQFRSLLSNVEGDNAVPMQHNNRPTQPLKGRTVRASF

OVCAR-3 = assay: Antitumor activity against human OVCAR-3 cells assessed as cell growth inhibition at 10 uM incubated for 48 hrs by sulforhodamine B assay; format: functional; conditions: read-out: GI; outline: as §1
UO-31 = assay: Antitumor activity against human UO-31 cells assessed as cell growth inhibition at 10 uM incubated for 48 hrs by sulforhodamine B assay; format: functional; conditions: read-out: GI; outline: as §2
MDA-MB-468 = assay: Antitumor activity against human MDA-MB-468 cells assessed as cell growth inhibition at 10 uM incubated for 48 hrs by sulforhodamine B assay; format: functional; conditions: read-out: GI; outline: as §1
T47D = assay: Antitumor activity against human T-47D cells assessed as cell growth inhibition at 10 uM incubated for 48 hrs by sulforhodamine B assay; format: functional; conditions: read-out: GI; outline: as §2
MOLT-4 = assay: Antitumor activity against human MOLT4 cells assessed as cell growth inhibition at 10 uM incubated for 48 hrs by sulforhodamine B assay; format: functional; conditions: read-out: GI; outline: as §1

N#Cc1c(-c2ccc(Br)cc2)nc2c(/N=N/c3ccc(S(N)(=O)=O)cc3)c(N)nn2c1N
inhibition of growth at 10 µM (SN12C): 54% | inhibition of growth at 10 µM (MDA-MB-231): 59% | inhibition of growth at 10 µM (MCF7): 68% | inhibition of growth at 10 µM (LOX IMVI): 71% | inhibition of growth at 10 µM (KM12): 48% | inhibition of growth at 10 µM (SK-MEL-5): 54% | Ki (Carbonic anhydrase 12): 0.0432 µM | inhibition of growth at 10 µM (RPMI-8226): 114% | inhibition of growth at 10 µM (HCT-116): 75% | inhibition of growth at 10 µM (DU-145): 67% | inhibition of growth at 10 µM (BT-549): 26% | inhibition of growth at 10 µM (PC-3): 62% | inhibition of growth at 10 µM (NCI-H460): 63% | inhibition of growth at 10 µM (SK-MEL-2): 57% | inhibition of growth at 10 µM (HOP-62): 48% | inhibition of growth at 10 µM (Hs-578T): 55% | inhibition of growth at 10 µM (SNB-75): 43% | inhibition of growth at 10 µM (Malme-3M): 42% | IC50 [1]: > 12.5 µM | inhibition of growth at 10 µM (NCI-H226): 34% | Activity (NCI/ADR-RES): inactive | inhibition of growth at 10 µM (IGROV-1): 59% | inhibition of growth at 10 µM (NCI-H322M): 25% | inhibition of growth at 10 µM (CAKI-1): 47% | inhibition of growth at 10 µM (NCI-H522): 61% | inhibition of growth at 10 µM (OVCAR-8): 53% | Ki (Carbonic anhydrase 2): 0.885 µM | inhibition of growth at 10 µM (SF-539): 61% | inhibition of growth at 10 µM (K562): 64% | inhibition of growth at 10 µM (CCRF-CEM): 104% | Ki (Carbonic anhydrase 9): 0.0657 µM | inhibition of growth at 10 µM (U-251): 59% | Ki (Carbonic anhydrase 1): 4.16 µM | inhibition of growth at 10 µM (OVCAR-3): 45% | inhibition of growth at 10 µM (UO-31): 41% | inhibition of growth at 10 µM (MDA-MB-468): 76% | inhibition of growth at 10 µM (T47D): 68% | inhibition of growth at 10 µM (MOLT-4): 98%
